Assay results: ChEMBL document CHEMBL3739417, “Synthesis and biological evaluation of novel 4,5-disubstituted 2H-1,2,3-triazoles as cis-constrained analogues of combretastatin A-4” (2015)

Experiments:
Format in all cases: functional
[1] = Growth inhibition of human HOP62 cells after 48 hrs by sulforhodamine B assay; settings: HOP-62, 48 h
Summary of the method: (§1)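 NCI-60 panel screen by SRB assay (Rubinstein method). Percentage growth taken from optical density of SRB colour, read before and 48 hrs after exposure to compound or vehicle control. All analogues first screened at 10^-5 M. Analogues giving 60% growth inhibition at that level in at least eight lines then went to a five-concentration dose-response study.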

[2] = Growth inhibition of human HCC2998 cells after 48 hrs by sulforhodamine B assay; settings: HCC 2998, 48 h; summary of the method: as §1
MDA-MB-468 = assay: Growth inhibition of human MDA-MB-468 cells after 48 hrs by sulforhodamine B assay; settings: MDA-MB-468, 48 h; summary of the method: as §1
ACHN = assay: Growth inhibition of human ACHN cells after 48 hrs by sulforhodamine B assay; summary of the method: as §1
[3] = Growth inhibition of human HCT15 cells after 48 hrs by sulforhodamine B assay; settings: HCT-15, 48 h; summary of the method: as §1
[4] = Growth inhibition of human LOXIMVI cells after 48 hrs by sulforhodamine B assay; settings: LOX IMVI; summary of the method: as §1
[5] = Growth inhibition of human RPMI8226 cells after 48 hrs by sulforhodamine B assay; settings: RPMI-8226, 48 h; summary of the method: as §1
SK-MEL-2 = assay: Growth inhibition of human SK-MEL-2 cells after 48 hrs by sulforhodamine B assay; settings: SK-MEL-2, 48 h; summary of the method: as §1
SK-MEL-5 = assay: Growth inhibition of human SK-MEL-5 cells after 48 hrs by sulforhodamine B assay; settings: SK-MEL-5, 48 h; summary of the method: as §1
[6] = Growth inhibition of human SKOV3 cells after 48 hrs by sulforhodamine B assay; settings: SK-OV-3, 48 h; summary of the method: as §1
SR = assay: Growth inhibition of human SR cells after 48 hrs by sulforhodamine B assay; summary of the method: as §1
[7] = Growth inhibition of human SF268 cells after 48 hrs by sulforhodamine B assay; settings: SF-268, 48 h; summary of the method: as §1
786-0 = assay: Growth inhibition of human 786-0 cells after 48 hrs by sulforhodamine B assay; settings: 786-0, 48 h; summary of the method: as §1
[8] = Growth inhibition of human SF295 cells after 48 hrs by sulforhodamine B assay; settings: SF-295, 48 h; summary of the method: as §1
[9] = Growth inhibition of human OVCAR3 cells after 48 hrs by sulforhodamine B assay; settings: OVCAR-3, 48 h
Summary of the method: (§2)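 NCI-60 sulforhodamine B screen. Compounds were first tested at a single dose of 10⁻⁵ M; hits, defined as ≥60% growth inhibition in at least eight lines, went on to a five-concentration dose–response. SRB optical density was read before and 48 h after exposure to compound or vehicle. Percentage growth was calculated from OD.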

K562 = assay: Growth inhibition of human K562 cells after 48 hrs by sulforhodamine B assay; settings: K562, 48 h; summary of the method: as §1
NCI-H460 = assay: Growth inhibition of human NCI-H460 cells after 48 hrs by sulforhodamine B assay; settings: NCI-H460, 48 h; summary of the method: as §1
[10] = Growth inhibition of human DU145 cells after 48 hrs by sulforhodamine B assay; settings: DU-145, 48 h; summary of the method: as §1
[11] = Growth inhibition of human HCT116 cells after 48 hrs by sulforhodamine B assay; settings: HCT-116, 48 h; summary of the method: as §1
NCI-H23 = assay: Growth inhibition of human NCI-H23 cells after 48 hrs by sulforhodamine B assay; settings: NCI-H23, 48 h; summary of the method: as §1
HT-29 = assay: Growth inhibition of human HT-29 cells after 48 hrs by sulforhodamine B assay; settings: HT-29, 48 h; summary of the method: as §1
[12] = Growth inhibition of human COLO205 cells after 48 hrs by sulforhodamine B assay; settings: COLO 205, 48 h; summary of the method: as §1
KM12 = assay: Growth inhibition of human KM12 cells after 48 hrs by sulforhodamine B assay; settings: KM12, 48 h; summary of the method: as §1
A498 = assay: Growth inhibition of human A498 cells after 48 hrs by sulforhodamine B assay; settings: A498, 48 h; summary of the method: as §2
[13] = Growth inhibition of human HOP92 cells after 48 hrs by sulforhodamine B assay; settings: HOP-92, 48 h; summary of the method: as §1
CAKI-1 = assay: Growth inhibition of human CAKI-1 cells after 48 hrs by sulforhodamine B assay; settings: CAKI-1, 48 h; summary of the method: as §1
MCF7 = assay: Growth inhibition of human MCF7 cells after 48 hrs by sulforhodamine B assay; settings: MCF7, 48 h; summary of the method: as §1
[14] = Growth inhibition of human PC3 cells after 48 hrs by sulforhodamine B assay; settings: PC-3, 48 h; summary of the method: as §1
[15] = Growth inhibition of human HL-60(TB) cells after 48 hrs by sulforhodamine B assay; settings: HL-60, 48 h; summary of the method: as §1
[16] = Growth inhibition of human NCI-ADR-RES cells after 48 hrs by sulforhodamine B assay; summary of the method: as §1
CCRF-CEM = assay: Growth inhibition of human CCRF-CEM cells after 48 hrs by sulforhodamine B assay; summary of the method: as §1
A549 = assay: Growth inhibition of human A549/ATCC cells after 48 hrs by sulforhodamine B assay; settings: A549, 48 h; summary of the method: as §1
U-251 = assay: Growth inhibition of human U251 cells after 48 hrs by sulforhodamine B assay; settings: U-251, 48 h; summary of the method: as §1
[17] = Growth inhibition of human IGROV1 cells after 48 hrs by sulforhodamine B assay; settings: IGROV-1, 48 h; summary of the method: as §1
MDA-MB-435 = assay: Growth inhibition of human MDA-MB-435 cells after 48 hrs by sulforhodamine B assay; settings: MDA-MB-435, 48 h; summary of the method: as §2
[18] = Growth inhibition of human SNB75 cells after 48 hrs by sulforhodamine B assay; settings: SNB-75, 48 h; summary of the method: as §1
MDA-MB-231 = assay: Growth inhibition of human MDA-MB-231 cells after 48 hrs by sulforhodamine B assay; settings: MDA-MB-231, 48 h; summary of the method: as §1
[19] = read-out: LD50 (the source's name)

Compound COc1ccc(-c2nn[nH]c2-c2cc(OC)c(OC)c(OC)c2)cc1 has a GI50 [1] of under 10 nM, an LC50 (concentration killing 50% of cells) ([1]; read-out: LD50) of over 100000 nM and a GI50 [2] of 24 nM. For the same compound, the CC50 [2, 19] was over 100000 nM, the GI50 (MDA-MB-468) was under 10 nM and the CC50 (MDA-MB-468; [19]) was over 100000 nM. For the same compound, the GI50 (ACHN) was under 10 nM, the CC50 (ACHN; [19]) was over 100000 nM and the GI50 [3] was under 10 nM. For the same compound, the CC50 [3, 19] was over 100000 nM, the GI50 [4] was under 10 nM and the CC50 [4, 19] was over 100000 nM. For the same compound, the GI50 [5] was under 10 nM, the CC50 [5, 19] was over 100000 nM and the GI50 (SK-MEL-2) was under 10 nM. It also gave a CC50 (SK-MEL-2; [19]) of over 100000 nM, a GI50 (SK-MEL-5) of under 10 nM and a CC50 (SK-MEL-5; [19]) of over 100000 nM. It also gave a GI50 [6] of under 10 nM, an LC50 (concentration killing 50% of cells) ([6]; read-out: LD50) of over 100000 nM and a GI50 (SR) of under 10 nM. For the same compound, the LC50 (concentration giving 50% net cell kill) (SR; read-out: LD50) was over 100000 nM, the GI50 [7] was under 10 nM and the CC50 [7, 19] was over 100000 nM. The GI50 (786-0) was under 10 nM, the LC50 (concentration killing 50% of cells) (786-0; read-out: LD50) was over 100000 nM and the GI50 [8] was under 10 nM. The CC50 [8, 19] was over 100000 nM, the GI50 [9] was under 10 nM and the TGI [9] was under 10 nM. The LC50 (concentration giving 50% net cell kill) ([9]; read-out: LD50) was over 100000 nM, the GI50 (K562) was under 10 nM and the CC50 (K562; [19]) was over 100000 nM. The GI50 (NCI-H460) was under 10 nM, the CC50 (NCI-H460; [19]) was over 100000 nM and the GI50 [10] was under 10 nM. It also gave a CC50 [10, 19] of over 100000 nM, a GI50 [11] of under 10 nM and a CC50 [11, 19] of over 100000 nM. For the same compound, the GI50 (NCI-H23) was under 10 nM, the LC50 (concentration giving 50% cell kill) (NCI-H23; read-out: LD50) was over 100000 nM and the GI50 (HT-29) was under 10 nM. It also gave an LC50 (concentration killing 50% of cells) (HT-29; read-out: LD50) of over 100000 nM, a GI50 [12] of 29 nM and a CC50 [12, 19] of over 100000 nM. For the same compound, the GI50 (KM12) was under 10 nM, the LC50 (concentration killing 50% of cells) (KM12; read-out: LD50) was over 100000 nM and the GI50 (A498) was under 10 nM. It also gave a TGI (A498) of under 10 nM, an LC50 (50% net cell kill) (A498; read-out: LD50) of over 100000 nM and a GI50 [13] of under 10 nM. It also gave a CC50 [13, 19] of over 100000 nM, a GI50 (CAKI-1) of under 10 nM and a CC50 (CAKI-1; [19]) of over 100000 nM. The GI50 (MCF7) was under 10 nM, the CC50 (MCF7; [19]) was over 100000 nM and the GI50 [14] was under 10 nM. It also gave a CC50 [14, 19] of over 100000 nM, a GI50 [15] of under 10 nM and a CC50 [15, 19] of over 100000 nM. For the same compound, the GI50 [16] was under 10 nM, the CC50 [16, 19] was over 100000 nM and the GI50 (CCRF-CEM) was under 10 nM. The LC50 (concentration killing 50% of cells) (CCRF-CEM; read-out: LD50) was over 100000 nM, the GI50 (A549) was under 10 nM and the CC50 (A549; [19]) was over 100000 nM. The GI50 (U-251) was under 10 nM, the CC50 (U-251; [19]) was over 100000 nM and the GI50 [17] was under 10 nM. The CC50 [17, 19] was over 100000 nM, the GI50 (MDA-MB-435) was under 10 nM and the TGI (MDA-MB-435) was under 10 nM. The LC50 (concentration killing 50% of cells) (MDA-MB-435; read-out: LD50) was over 100000 nM, the GI50 [18] was under 10 nM and the CC50 [18, 19] was over 100000 nM. It also gave a GI50 (MDA-MB-231) of under 10 nM and a CC50 (MDA-MB-231; [19]) of over 100000 nM.
